Measurements as given in ChEMBL document CHEMBL1124629, “Syntheses and biological activities of 13-substituted avermectin aglycons” (J Med Chem, 1989).

What was measured:
Tetranychus urticae [1] = experiment: Antiparasitic activity against two-spotted spider mite Tetranychus urticae on bean plants; format: functional
In short: (§1)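 Two-spotted spider mite (Tetranychus urticae) infesting bean plants treated with test compound.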

Spodoptera eridania [2] = experiment: Antiparasitic activity against southern army worm Spodoptera eridania; format: functional
In short: (§2)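 Neonate southern armyworm (Spodoptera eridania) larvae placed on bean leaves treated with test compound.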

[3] = tested on: Trichostrongylus colubriformis; experiment: Antiparasitic activity against sheep parasite Trichostrongylus colubriformis; format: functional
In short: (§3)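 Sheep nematode Trichostrongylus colubriformis tested in vivo in a gerbil infection model.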

[4] = Displacement of ivermectin from avermectin receptor of Caenorhabditis elegans
In short: (§4)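 Competitive binding with [22,23-3H2]ivermectin as radioligand, displaced from an avermectin receptor preparation derived from the free-living nematode Caenorhabditis elegans.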

[5] = tested on: Trichostrongylus colubriformis; experiment: Antiparasitic activity against sheep parasite Trichostrongylus colubriformis; details: in gerbil
Spodoptera eridania [6] = experiment: Antiparasitic activity against Southern army worm; format: functional; in short: as §2
[7] = tested on: Trichostrongylus colubriformis; experiment: Antiparasitic activity against Trichostrongylus colubriformis; format: functional; in short: as §3
Tetranychus urticae [8] = experiment: Antiparasitic activity against Tetranychus urticae; format: functional; in short: as §1
[9] = Binding radioligand; design: species or system Caenorhabditis elegans; in short: as §4

Ki [4] [nM] | Ki [9] [nM] | Compound | ED90 (Tetranychus urticae [1]) [p.p.m.] | ED90 (Spodoptera eridania [2]) [p.p.m.] | ED90 [3] [mg/kg] | ED90 [5] [mg/kg] | ED90 (Spodoptera eridania [6]) [p.p.m.] | ED90 [7] [mg/kg] | ED90 (Tetranychus urticae [8]) [p.p.m.]
– | – | IVERMECTIN [listing 1 of 2 here] | 0.05 | 8 | 0.05 | – | – | – | –
> 100 | – | CC[C@H](C)[C@H]1O[C@]2(CC[C@@H]1C)C[C@@H]1C[C@@H](C/C=C(\C)[C@@H](N)[C@@H](C)/C=C/C=C3\CO[C@@H]4[C@H](O)C(C)=C[C@@H](C(=O)O1)[C@]34O)O2 | >0.1 | >1 | – | 0.5 | – | – | –
0.6 | – | CC[C@H](C)[C@H]1O[C@]2(CC[C@@H]1C)C[C@@H]1C[C@@H](C/C=C(\C)C(=O)[C@@H](C)/C=C/C=C3\CO[C@@H]4[C@H](O)C(C)=C[C@@H](C(=O)O1)[C@]34O)O2 | – | – | – | – | >0.5 | 0.5 | 6.25
1 | – | CC[C@H](C)[C@H]1O[C@]2(CC[C@@H]1C)C[C@@H]1C[C@@H](C/C=C(\C)[C@H](Cl)[C@@H](C)/C=C/C=C3\CO[C@@H]4[C@H](O)C(C)=C[C@@H](C(=O)O1)[C@]34O)O2 | – | – | – | – | 0.5 | 0.1 | 0.25
0.2 | – | CC[C@H](C)[C@H]1O[C@]2(CC[C@@H]1C)C[C@@H]1C[C@@H](C/C=C(\C)[C@@H](F)[C@@H](C)/C=C/C=C3\CO[C@@H]4[C@H](O)C(C)=C[C@@H](C(=O)O1)[C@]34O)O2 | 0.05 | >0.5 | – | < 0.1 | – | – | –
– | 0.3 | CC[C@H](C)[C@H]1O[C@]2(CC[C@@H]1C)C[C@@H]1C[C@@H](C/C=C(C)/C(=N\OC)[C@@H](C)/C=C/C=C3\CO[C@@H]4[C@H](O)C(C)=C[C@@H](C(=O)O1)[C@]34O)O2 | 0.05 | 0.5 | – | < 0.1 | – | – | –
0.9 | – | CC[C@H](C)[C@H]1O[C@]2(CC[C@@H]1C)C[C@@H]1C[C@@H](C/C=C(\C)C[C@@H](C)/C=C/C=C3\CO[C@@H]4[C@H](O)C(C)=C[C@@H](C(=O)O1)[C@]34O)O2 | 0.05 | 0.5 | – | 0.06 | – | – | –
– | 0.3 | IVERMECTIN [listing 2 of 2 here] | – | – | – | – | – | – | –
0.3 | – | CC[C@H](C)[C@H]1O[C@]2(CC[C@@H]1C)C[C@@H]1C[C@@H](C/C=C(\C)[C@H](F)[C@@H](C)/C=C/C=C3\CO[C@@H]4[C@H](O)C(C)=C[C@@H](C(=O)O1)[C@]34O)O2 | 0.01 | 0.5 | – | < 0.1 | – | – | –
2.7 | – | CC[C@H](C)[C@H]1O[C@]2(CC[C@@H]1C)C[C@@H]1C[C@@H](C/C=C(\C)[C@@H](OCOCCOC)[C@@H](C)/C=C/C=C3\CO[C@@H]4[C@H](O)C(C)=C[C@@H](C(=O)O1)[C@]34O)O2 | – | – | – | – | <1 | > 0.1 | 0.05
2.4 | – | CC[C@H](C)[C@H]1O[C@]2(CC[C@@H]1C)C[C@@H]1C[C@@H](C/C=C(\C)[C@H](I)[C@@H](C)/C=C/C=C3\CO[C@@H]4[C@H](O)C(C)=C[C@@H](C(=O)O1)[C@]34O)O2 | – | – | – | – | – | 0.5 | 1.25
> 100 | – | CC[C@H](C)[C@H]1O[C@]2(CC[C@@H]1C)C[C@@H]1C[C@@H](CC(N3CCOCC3)/C(C)=C\[C@@H](C)/C=C/C=C3\CO[C@@H]4[C@H](O)C(C)=C[C@@H](C(=O)O1)[C@]34O)O2 (some centres not stated) | 6.25 | – | – | > 2.5 | – | – | –
– | > 100 | CC[C@H](C)[C@H]1O[C@]2(CC[C@@H]1C)C[C@@H]1C[C@@H](CC(N(C)C(C)=O)/C(C)=C\[C@@H](C)/C=C/C=C3\CO[C@@H]4[C@H](O)C(C)=C[C@@H](C(=O)O1)[C@]34O)O2 (some centres not stated) | >6.25 | – | – | > 2.5 | – | – | –
6.4 | – | CC[C@H](C)[C@H]1O[C@]2(CC[C@@H]1C)C[C@@H]1C[C@@H](C/C=C(\C)[C@@H](O)[C@@H](C)/C=C/C=C3\CO[C@@H]4[C@H](O)C(C)=C[C@@H](C(=O)O1)[C@]34O)O2 [IVM AGLYCONE] | 0.5 | >6.25 | – | – | – | – | –
2 | – | CC[C@H](C)[C@H]1O[C@]2(CC[C@@H]1C)C[C@@H]1C[C@@H](C/C=C(\C)[C@H](O)[C@@H](C)/C=C/C=C3\CO[C@@H]4[C@H](O)C(C)=C[C@@H](C(=O)O1)[C@]34O)O2 | 0.05 | >8 | – | < 0.5 | – | – | –
– | – | CC[C@H](C)[C@H]1O[C@]2(CC[C@@H]1C)C[C@@H]1C[C@@H](C/C=C(\C)[C@@H](Cl)[C@@H](C)/C=C/C=C3\CO[C@@H]4[C@H](O)C(C)=C[C@@H](C(=O)O1)[C@]34O)O2 | – | – | – | – | <1 | < 0.1 | >0.1
0.8 | – | CC[C@H](C)[C@H]1O[C@]2(CC[C@@H]1C)C[C@@H]1C[C@@H](C/C=C(C)/C=C(C)\C=C\C=C3/CO[C@@H]4[C@H](O)C(C)=C[C@@H](C(=O)O1)[C@]34O)O2 | >6.25 | >1 | – | > 2.5 | – | – | –
– | > 100 | CC[C@H](C)[C@H]1O[C@]2(CC[C@@H]1C)C[C@@H]1C[C@@H](CC(O)/C(C)=C\[C@@H](C)/C=C/C=C3\CO[C@@H]4[C@H](O)C(C)=C[C@@H](C(=O)O1)[C@]34O)O2 (some centres not stated) | >6.25 | – | – | – | – | – | –
0.6 | – | CC[C@H](C)[C@H]1O[C@]2(CC[C@@H]1C)C[C@@H]1C[C@@H](C/C=C(\C)[C@@H](OC)[C@@H](C)/C=C/C=C3\CO[C@@H]4[C@H](O)C(C)=C[C@@H](C(=O)O1)[C@]34O)O2 | 1 | – | – | 0.5 | – | – | –
2.9 | – | CC[C@H](C)[C@H]1O[C@]2(CC[C@@H]1C)C[C@@H]1C[C@@H](C/C=C(\C)[C@H](OCOCCOC)[C@@H](C)/C=C/C=C3\CO[C@@H]4[C@H](O)C(C)=C[C@@H](C(=O)O1)[C@]34O)O2 | – | – | – | – | >0.25 | < 0.1 | 0.01

Compound | Ki [4] [nM] | Ki [9] [nM] | ED90 (Tetranychus urticae [1]) [p.p.m.] | ED90 (Spodoptera eridania [2]) [p.p.m.] | ED90 [3] [mg/kg] | ED90 [5] [mg/kg] | ED90 (Spodoptera eridania [6]) [p.p.m.] | ED90 [7] [mg/kg] | ED90 (Tetranychus urticae [8]) [p.p.m.]
CC[C@H](C)[C@H]1O[C@]2(C=C[C@@H]1C)C[C@@H]1C[C@@H](C/C=C(\C)[C@@H](O[C@H]3C[C@H](OC)[C@@H](O[C@H]4C[C@H](OC)[C@@H](O)[C@H](C)O4)[C@H](C)O3)[C@@H](C)/C=C/C=C3\CO[C@@H]4[C@H](O)C(C)=C[C@@H](C(=O)O1)[C@]34O)O2 [ABAMECTIN COMPONENT B1A] | – | 0.1 | 0.05 | 8 | – | 0.03 | – | – | –
